Active and inactive are the calls of the source. The calls are words filed in the database; no cut-off is given here.
Key:
[1] = Cytotoxicity against human ARPE-19 cells assessed as reduction in nuclei count measured after 10 days for Hoechst 33342 staining based microscopic analysis; format: cell-based; details: time 10 day
Procedure, shortened: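 ARPE-19 epithelial cells seeded at 8k/well in complete DMEM with 10% FBS and treated with increasing compound concentrations 24 h later. Incubated 10 days at 37 °C. Formalin-fixed, stained with Hoechst 33342 (1 μg mL–1), and nuclei counted by high-content imaging. Counts normalized to DMSO wells. CC50 is the concentration reducing nuclei count by 50%. Mean of two wells ± SD.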

Human betaherpesvirus 5 [2] = assay: Antiviral activity against Human cytomegalovirus infected in ARPE-19 cells measured after 10 days by fluorescence based microscopic analysis; format: functional, cell-based
Procedure, shortened: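 Cells were ARPE-19 in phenol red-free DMEM with 10% FBS, seeded 8k/well. At 24 h they received a range of compound concentrations and hCMV ANCHOR at MOI 10, then were fixed 10 days post infection. Imaging scored infection rate (fluorescent/total cells) and ANCHOR spot intensity over ≥1000 cells/well, normalized to DMSO and used to derive IC50; mean of three wells ± SD.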

Human betaherpesvirus 5 [3] = assay: Antiviral activity against Human cytomegalovirus infected in MRC5 cells measured after 6 days by fluorescence based microscopic analysis; format: functional, cell-based
Procedure, shortened: (§1)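 MRC-5 primary fibroblasts in phenol red-free DMEM with 10% FBS were seeded 8k/well. At 24 h they were treated with compound, infected with hCMV ANCHOR at MOI 1, and fixed 6 days post infection. High-content imaging gave infection rate (fluorescent/total cells) and replication (integrated ANCHOR spot intensity) over ≥1000 cells/well, normalized to DMSO; mean of three wells ± SD.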

[4] = Cytotoxicity against human MRC5 cells assessed as reduction in nuclei count measured after 6 days for Hoechst 33342 staining based microscopic analysis; format: cell-based; details: time 6 day
Procedure, shortened: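 MRC-5 fibroblasts seeded at 8k/well in complete DMEM with 10% FBS and treated 24 h later with increasing compound concentrations. Incubated 6 days at 37 °C, 5% CO2. Formalin-fixed, Hoechst 33342 (1 μg mL–1) stained, and nuclei counted by high-content imaging. Counts normalized to DMSO wells. CC50 is the concentration halving the nuclei count. Mean of two wells ± SD.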

[5] = Selectivity index, ratio of CC50 for human ARPE-19 cells assessed as reduction in nuclei count measured after […] 33342 staining based microscopic analysis to EC50 Human cytomegalovirus infected in ARPE-19 cells measured after 10 days by microscopic analysis; format: toxicity, cell-based; details: read-out: Ratio CC50/EC50
Procedure, shortened: (§2)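 CC50 comes from Hoechst nuclei counts after compound treatment, normalized to DMSO. IC50 comes from hCMV ANCHOR infection at MOI 1 in MRC-5 (read 6 dpi) or MOI 10 in ARPE-19 (read 10 dpi). Infection rate is fluorescent cells over total cells, from at least 1000 cells per well, in triplicate wells. SI is CC50 divided by IC50.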

Human betaherpesvirus 5 [6] = assay: Antiviral activity against Human cytomegalovirus infected in MRC5 cells assessed as reduction in viral plaque at 0.3 uM measured after 6 days by microscopic analysis; format: functional, cell-based; details: time 6.0 day
Procedure, shortened: (§3)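 MRC-5 fibroblasts seeded at 8k cells/well and infected 24 h later with fluorescent hCMV ANCHOR strain at MOI 1, with compound added at increasing concentrations. Cultured 6 days, fixed with formalin, nuclei stained with Hoechst, and imaged by high-content microscopy. Fluorescent plaques and replication centres were scored against DMSO-treated cells.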

[7] = Selectivity index, ratio of CC50 for human MRC5 cells assessed as reduction in nuclei count measured after 6 days for Hoechst 33342 staining based microscopic analysis to EC50 Human cytomegalovirus infected in MRC5 cells measured after 6 days by microscopic analysis; format: toxicity, cell-based; details: time 6 day, read-out: Ratio CC50/EC50; procedure, shortened: as §2
Human betaherpesvirus 5 [8] = assay: Antiviral activity against Human cytomegalovirus harboring ANCHOR infected in MRC5 cells assessed as reduction in viral infection at measured after 6 days by microscopic analysis relative to control; format: functional, cell-based; details: time 6.0 day; procedure, shortened: as §1
Human betaherpesvirus 5 [9] = assay: Antiviral activity against Human cytomegalovirus infected in MRC5 cells assessed as reduction in viral plaque at 1.25 uM measured after 6 days by microscopic analysis; format: functional, cell-based; details: time 6.0 day; procedure, shortened: as §3
Human betaherpesvirus 5 [10] = assay: Antiviral activity against Human cytomegalovirus harboring ANCHOR infected in ARPE-19 cells assessed as reduction in viral infection measured after 10 days by microscopic analysis relative to control; details: time 10.0 day
Human betaherpesvirus 5 [11] = assay: Antiviral activity against Human cytomegalovirus harboring ANCHOR infected in ARPE-19 cells assessed as reduction in viral replication at 0.75 uM measured after 6 days by microscopic analysis relative to control; format: functional; details: time 6 day
Procedure, shortened: (§4)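 ARPE-19 epithelial cells grown in phenol red-free DMEM with 10% FBS, seeded 8k/well. After 24 h they were treated with compound and infected with hCMV ANCHOR (fluorescently labelled viral DNA) at MOI 10, then fixed 6 days post infection. High-content imaging scored infection rate (fluorescent/total cells) and replication (integrated ANCHOR spot intensity) over ≥1000 cells/well, normalized to DMSO; mean of three wells ± SD.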

Human betaherpesvirus 5 [12] = assay: Antiviral activity against Human cytomegalovirus harboring ANCHOR infected in MRC5 cells assessed as reduction in viral infection at 0.75 uM measured after 6 days by microscopic analysis relative to control; format: functional; parameters: scale not given: the % may be the effect or the level left; details: time 6 day; procedure, shortened: as §1
Human betaherpesvirus 5 [13] = assay: Antiviral activity against Human cytomegalovirus harboring ANCHOR infected in ARPE-19 cells assessed as reduction in viral infection at 0.75 uM measured after 6 days by microscopic analysis relative to control; format: functional; details: time 6 day; procedure, shortened: as §4
Human betaherpesvirus 5 [14] = assay: Antiviral activity against Human cytomegalovirus harboring ANCHOR infected in MRC5 cells assessed as reduction in virus-induced cytopathic effect; format: functional, cell-based
Human betaherpesvirus 5 [15] = assay: Antiviral activity against Human cytomegalovirus harboring ANCHOR infected in MRC5 cells assessed as reduction in viral replication at 0.75 uM measured after 6 days by microscopic analysis relative to control; format: functional; parameters: scale not given: the % may be the effect or the level left; details: time 6 day; procedure, shortened: as §1
[16] = Human betaherpesvirus 5, ARPE-19, 240 h, read-out: IC50
[17] = Human betaherpesvirus 5, MRC5, 144 h, read-out: IC50

| SMILES | CC50 at 240 h [1] [µM] | IC50 (Human betaherpesvirus 5 [2]; arpe-19) | IC50 (Human betaherpesvirus 5 [3]; mrc5) | CC50 at 144 h [4] [µM] | selectivity ratio [5] | IC50 (Human betaherpesvirus 5 [2]; [16]) [µM] | selectivity ratio at 144 h [7] | IC50 (Human betaherpesvirus 5 [3]; [17]) [µM] | further results |
| --- | --- | --- | --- | --- | --- | --- | --- | --- | --- |
| O=[N+]([O-])c1cccc(-c2c3nc(c4ccc([nH]4)c(-c4cccc([N+](=O)[O-])c4)c4ccc([nH]4)c(-c4ccccc4)c4ccc2[nH]4)C=C3)c1 | > 50 | Not Active | Not Active | > 50 | – | – | – | – | – |
| O=[N+]([O-])c1cc(F)cc(-c2c3ccc([nH]3)c(-c3cc(F)ccc3[N+](=O)[O-])c3nc(c4ccc([nH]4)c(-c4cc(F)ccc4[N+](=O)[O-])c4ccc2[nH]4)C=C3)c1 | > 50 | – | – | > 50 | > 227 | 0.22 | > 25 | 2 | Activity (Human betaherpesvirus 5 [6]): Active; Activity (Human betaherpesvirus 5 [8]): Dose-dependent effect; Activity (Human betaherpesvirus 5 [9]): Active; Activity (Human betaherpesvirus 5 [10]): Dose-dependent effect |
| O=[N+]([O-])c1ccc(F)c(-c2c3nc(c4ccc([nH]4)c(-c4c(F)ccc([N+](=O)[O-])c4F)c4ccc([nH]4)c(-c4c(F)ccc([N+](=O)[O-])c4F)c4ccc2[nH]4)C=C3)c1F | 9.8 | – | – | 8.77 | 31.6 | 0.31 | 10.2 | 0.86 | – |
| O=[N+]([O-])c1ccc(Cl)cc1-c1c2nc(c3ccc([nH]3)c(-c3cc(Cl)ccc3[N+](=O)[O-])c3ccc([nH]3)c(-c3cc(Cl)ccc3[N+](=O)[O-])c3ccc1[nH]3)C=C2 | > 50 | Not Active | Not Active | > 50 | – | – | – | – | – |
| O=[N+]([O-])c1cc(F)cc(-c2c3nc(c4ccc([nH]4)c(-c4cc(F)cc([N+](=O)[O-])c4)c4ccc([nH]4)c(-c4cc(F)ccc4[N+](=O)[O-])c4ccc2[nH]4)C=C3)c1 | 16.5 | – | Not Active | 18 | 51 | 0.32 | – | – | – |
| O=[N+]([O-])c1cc(-c2c3nc(c4ccc([nH]4)c(-c4ccc(F)c([N+](=O)[O-])c4)c4ccc([nH]4)c(-c4ccc(F)c([N+](=O)[O-])c4)c4ccc2[nH]4)C=C3)ccc1F | > 50 | Not Active | Not Active | > 50 | – | – | – | – | – |
| O=[N+]([O-])c1ccc(-c2c3nc(c4ccc([nH]4)c(-c4ccc([N+](=O)[O-])c(F)c4)c4ccc([nH]4)c(-c4ccc([N+](=O)[O-])c(F)c4)c4ccc2[nH]4)C=C3)cc1F | > 50 | Not Active | Not Active | > 50 | – | – | – | – | – |
| O=[N+]([O-])c1cccc(-c2c3nc(c4ccc([nH]4)c(-c4cccc([N+](=O)[O-])c4)c4ccc([nH]4)c(-c4ccc(F)c([N+](=O)[O-])c4)c4ccc2[nH]4)C=C3)c1 | > 50 | – | Not Active | > 50 | > 10 | 5 | – | – | – |
| O=[N+]([O-])c1ccc(F)c(-c2c3nc(c4ccc([nH]4)c(-c4cc([N+](=O)[O-])ccc4F)c4ccc([nH]4)c(-c4cc([N+](=O)[O-])ccc4F)c4ccc2[nH]4)C=C3)c1 | 50 | – | – | 3.7 | 39 | 1.3 | 2.4 | 1.5 | fold change (FC) (Human betaherpesvirus 5 [11]): 5; Activity (Human betaherpesvirus 5 [12]): 60%; fold change (FC) (Human betaherpesvirus 5 [13]): 10; Activity (Human betaherpesvirus 5 [14]): Active; Activity (Human betaherpesvirus 5 [15]): 80% |

From ChEMBL document CHEMBL4699411, “A3- and A2B-nitrocorroles: synthesis and antiviral activity evaluation against human cytomegalovirus infection” (RSC Med Chem, 2020)
